# “Also recorded” adds a separate entry of the source.
# Key:
# Format in all cases: in vivo, Swiss male mice
# [1] = test system: scopolamine-induced memory impairment in mice; assay: Novel object recognition test; details: test phase
# How it was run: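 Swiss male mice, n = 10/group. Test compound (5, 10 or 15 mg/kg) p.o. in saline 1 h before, scopolamine 1.5 mg/kg i.p. 30 min before. Box is 45 × 45 × 50 cm; 5-min sample phase, then 5-min test 24 h later with one object replaced. Nose/forepaw contact is scored as exploration, normalized to total exploration time. Repeated-measures two-way ANOVA, Tukey; mean ± SEM.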
# [2] = test system: scopolamine-induced memory impairment in mice; assay: Y-maze test in scopolamine-treated mice; details: scopolamine 1.5 mg/kg i.p. alone; compared with control group; p < 0.01
# How it was run: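 Swiss male mice, n = 10/group. Test compound p.o. in saline 1 h before, scopolamine 1.5 mg/kg i.p. 30 min before a 10-min session. Arm entry means all four legs inside. Alternation (%) = alternations/(total entries − 2) × 100; entries serve as locomotor index. Arms cleaned with 10% ethanol. One-way ANOVA, Tukey; mean ± SEM.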
# [3] = test system: scopolamine-induced memory impairment in mice; assay: Morris water maze; details: scopolamine 1.5 mg/kg i.p. alone
# How it was run: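 Swiss male mice, n = 10/group. Test compound p.o. in saline 1 h before, scopolamine 1.5 mg/kg i.p. 30 min before each session. Training runs over 6 days, 4 trials/day about 2 min apart, maximum 1 min per trial, then 10 s on the platform if not found. Day 7 probe without platform. Mean ± SEM; repeated-measures two-way ANOVA (training), one-way ANOVA (probe), Tukey.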
# [4] = training trials, day 1 to day 6
Compound,"normalized time exploring novel object versus familiar object ([1]; 5 mg/kg p.o. + scopolamine 1.5 mg/kg i.p., p < 0.001)","normalized time exploring novel object versus familiar object ([1]; scopolamine 1.5 mg/kg i.p. alone, p > 0.05)",spontaneous alternation (%) [2],"time spent in the target quadrant ([3]; probe trial day 7, compared with control group)","escape latency [3, 4]","travel (swimming) distance [3, 4]"
COc1cc2c(cc1OC)C(=O)C(CC1CCN(Cc3ccccc3)CC1)C2 (stereo not drawn) [donepezil],significantly longer,–,–,–,–,–
CN1[C@@H]2C[C@@H](OC(=O)[C@H](CO)c3ccccc3)C[C@H]1[C@@H]1O[C@@H]12 [scopolamine],–,no statistically significant difference,significantly lower; also recorded: significantly decreased,significantly lower; also recorded: decreased,no significant differences,no significant differences

# — publication PMC7671694 (Pharmaceutical Biology, 2020)
